Assay results pooled from the literature.
Cell line: MV4-11
Observed: cell growth or viability

O=C(NO)c1ccc(Cn2cnc3c(Nc4ccc(Cl)cc4)ncnc32)cc1  IC50 (MTT; 72 h): 60 nM
Cc1n[nH]c2ccc3nc(-c4ccc(C(=O)N(C)CCN(C)C)cc4)c4c(c3c12)CCC(C)(C)C4  GI50 (resazurin; 72 h): 258 nM
Cc1sc2c(c1C)C(c1ccc(Cl)cc1)=N[C@@H](CC(=O)NCCCCNC(=O)COc1cccc3c1C(=O)N(C1CCC(=O)NC1=O)C3=O)c1nnc(C)n1-2 (stereo partly drawn)  IC50 (CCK-8; 72 h): 520 nM
c1cc(-c2cc3ncc(OCC4CCNCC4)nc3cc2-c2cccc(N3CCCCC3)c2)cc(N2CCCCC2)c1  EC50 (XTT; 7 days): 1400 nM
Nc1ccccc1NC(=O)c1ccc(Cn2cnc3c(Nc4ccc(Cl)cc4)ncnc32)cc1  IC50 (MTT; 72 h): 590 nM
NCCNC(=O)c1ccc(-c2nc3ccc4[nH]ncc4c3c3c2CCCC3)cc1  GI50 (resazurin; 72 h): 480 nM
CONC(=O)c1cccc2c1cc(C)n2-c1nc2c(c(NCc3ccccc3)n1)CCCN2  IC50 (72 h): 400 nM
c1cc(N2CCC(N3CCOCC3)CC2)ccc1Nc1ccc2ncc(OCC3CCNCC3)nc2c1  EC50 (XTT; 7 days): ≥ 28000 nM
O=C(NO)c1ccc(Cn2cnc3c(Nc4ccc(Br)cc4F)ncnc32)cc1  IC50 (MTT; 72 h): 770 nM
O=C(NCCN1CCCC1)c1ccc(-c2nc3ccc4[nH]ncc4c3c3c2CCCC3)c(F)c1  GI50 (resazurin; 72 h): 208 nM
c1cc(N2CCCC2)ccc1-c1cc2ncc(OCC3CCNCC3)nc2cc1-c1ccc(N2CCCC2)cc1  EC50 (XTT; 7 days): 1900 nM
CN(C)CCNC(=O)c1ccc(-c2nc3ccc4[nH]ncc4c3c3c2COCC3)cc1  GI50 (resazurin; 72 h): 291 nM
COc1ccc(Nc2ncnc3c2ncn3Cc2ccc(C(=O)NO)cc2)cc1  IC50 (MTT; 72 h): 580 nM
Nc1cccc(-c2ccc3ncc(OCC4CCNCC4)nc3c2)c1  EC50 (XTT; 7 days): ≥ 28000 nM
CN(C)CCN(C)C(=O)c1ccc(-c2nc3ccc4[nH]ncc4c3c3c2CC(C)(C)CC3)cc1  GI50 (resazurin; 72 h): 1900 nM
